In ChEMBL document CHEMBL1128714, “Synthesis and anti-HIV activity of 1,1'-dideoxygossypol and related compounds” (J Med Chem, 1995) one finds TC and EC50 data, which are given here for four molecules.

The subject of assay [1] is HeLa. The assay is described as follows: Highest concentration at which no visible changes in cell morphology or monolayer adhesion was detected. Format: functional, Homo sapiens.
Assay [2] deals with HeLa. Description: Compound was evaluated for the anti HIV activity in HT46c (HeLaT4+) cells as host cells for H9/HIV-IIIB strain of the HIV-1 virus; anti HIV activity masked by cytotoxicity. Format: functional, cell-based, Homo sapiens.
The subject of assay [3] is HeLa. Description: Compound was evaluated for the anti HIV activity in HT46c (HeLaT4+) cells as host cells for H9/HIV-IIIB strain of the HIV-1 virus. Format: functional, cell-based. The note with it: Homo sapiens. The essentials:
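HT46c (HeLaT4+) cells were plated at 5×10^4 cells/well in RPMI 1640 with 10% FBS and attached overnight. They were infected with HIV-1 H9/HIV-IIIB at an input giving 100–200 foci/well in positive controls by day 3. Compound was tested at 0.01, 0.1, 1.0, 5.0 and 20 μM for 3 days at 37 °C, 5% CO2. Foci were counted by focal immunoassay on methanol-fixed monolayers, and EC50 was derived.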

In the case of `Cc1ccc2c(C(=O)O)c(O)c(O)c(C(C)C)c2c1`, the TC in the assay on HeLa [1] is >20 µM.

Usually EC50 stands for the concentration giving half of the maximal effect. Higher therefore signals lower potency in that assay. Consider `Cc1cc2c(C(C)C)c(O)c(O)c(C=O)c2cc1-c1cc2c(C=O)c(O)c(O)c(C(C)C)c2cc1C`, for which the 50% effective concentration (EC50) result with HeLa [2] is “anti HIV activity masked by cytotoxicity”. The TC in the assay with HeLa [1] was >1 µM.

The molecule `Cc1cc2c(C(C)C)c(O)c(O)c(C(=O)O)c2cc1-c1cc2c(C(=O)O)c(O)c(O)c(C(C)C)c2cc1C` displayed an EC50 in the assay on HeLa [3] of 0.7 µM. Further, in the assay with HeLa [1], the TC was >5 µM. The like results for `Cc1ccc2c(C=O)c(O)c(O)c(C(C)C)c2c1` were, in that order, 20 µM and >1 µM.
